Measured values reported in PMC9033243 (RSC Advances, 2021).

Assays:
[1] = test system: E. coli (25922); assay: Antimicrobial susceptibility test; type: cell-based; details: Escherichia coli, 18 h, read-out: MIC E. coli (25922)
In short: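 Exponential-phase cells diluted to about 5 × 10^5 cfu mL−1, in CA-MHB for S. aureus ATCC 29213 and MHB for E. coli ATCC 25922. Test compound serially diluted in DMSO from a DMSO stock; final DMSO 1% (v/v), with 1% DMSO controls. After 37 °C for 18 h, OD600 is read and % inhibition taken against controls. MIC is the lowest concentration giving ≥90% inhibition. Three independent assays.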

[2] = target: T1, E. coli PBP 1b (Escherichia coli, UniProt P02919); assay: Lipid II-based in vitro transglycosylation assay; type: biochemical; details: read-out: Inhibition of PBP 1b activity at 50 μM
T1 sequence (P02919 1-844): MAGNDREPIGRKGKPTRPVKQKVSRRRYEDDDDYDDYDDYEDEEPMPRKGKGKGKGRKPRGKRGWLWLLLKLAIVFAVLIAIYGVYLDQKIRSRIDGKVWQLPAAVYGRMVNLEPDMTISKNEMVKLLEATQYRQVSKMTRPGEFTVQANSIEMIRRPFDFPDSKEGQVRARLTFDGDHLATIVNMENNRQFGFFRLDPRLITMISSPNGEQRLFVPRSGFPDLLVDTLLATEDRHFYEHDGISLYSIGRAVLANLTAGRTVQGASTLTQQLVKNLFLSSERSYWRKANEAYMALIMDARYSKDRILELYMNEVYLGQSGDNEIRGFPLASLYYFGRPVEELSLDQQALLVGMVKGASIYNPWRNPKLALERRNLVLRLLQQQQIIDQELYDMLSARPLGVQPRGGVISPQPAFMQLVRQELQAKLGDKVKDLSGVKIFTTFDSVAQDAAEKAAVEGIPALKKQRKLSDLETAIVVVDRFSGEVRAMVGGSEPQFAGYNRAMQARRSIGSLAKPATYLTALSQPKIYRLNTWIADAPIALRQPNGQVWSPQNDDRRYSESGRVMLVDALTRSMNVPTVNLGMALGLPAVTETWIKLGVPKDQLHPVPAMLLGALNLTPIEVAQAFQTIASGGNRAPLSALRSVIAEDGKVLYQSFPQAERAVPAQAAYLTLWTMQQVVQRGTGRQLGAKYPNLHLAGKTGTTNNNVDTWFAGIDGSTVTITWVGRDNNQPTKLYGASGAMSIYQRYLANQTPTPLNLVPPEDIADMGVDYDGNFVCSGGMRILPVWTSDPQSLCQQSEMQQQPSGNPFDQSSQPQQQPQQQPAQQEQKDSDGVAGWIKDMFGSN
In short: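 E. coli PBP 1b (13.2 nM) is preincubated with test compound for 5 min at 30 °C. Buffer: 50 mM HEPES pH 7.5, 200 mM NaCl, 10 mM CaCl2, 0.08% decyl PEG, 10% DMSO, 15% methanol, 2 U μL−1 muramidase. Dansyl-lipid II (5 μM) is added for 5 min at 30 °C. Moenomycin A (1 μM, 10 min) quenches […]. Read by anion-exchange HPLC, in duplicate. IC50 from Hill fit; Ki via IC50 = Ki(1 + [s]/Km), Km = 1.8 μM.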

SMILES: C=C(C/C=C(\C)CCC=C(C)C)CCC(C)(C)/C=C/CC/C(C)=C\CO[C@H](COP(=O)(O)O[C@H]1O[C@H](C(N)=O)[C@@](C)(O)[C@H](OC(N)=O)[C@H]1O[C@@H]1O[C@H](CO[C@@H]2O[C@H](CO)[C@@H](O)[C@H](O)[C@H]2O)[C@@H](O[C@@H]2O[C@H](C)[C@@H](O[C@@H]3O[C@H](C(=O)NC4=C(O)CCC4=O)[C@H](O)[C@H](O)[C@H]3O)[C@H](O)[C@H]2NC(C)=O)[C@H](O)[C@H]1NC(C)=O)C(=O)O [Moenomycin A]
- MIC [1]: > 96 µg/mL
- inhibition at 50 µM [2]: 100%
